Laboratory results taken from ChEMBL document CHEMBL1132804, “Inhibitors of src tyrosine kinase: the preparation and structure-activity relationship of 4-anilino-3-cyanoquinolines and 4-anilinoquinazolines” (Bioorg Med Chem Lett, 2000).

Assays:
[1] = biological target: T1, Proto-oncogene tyrosine-protein kinase Src (Homo sapiens, UniProt P12931); assay: In vitro inhibition of c-src tyrosine kinase.
Procedure, shortened: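 ELISA tyrosine kinase kit format. ATP was then added to start the reaction, which ran 1 h at 30 °C and was stopped with EDTA. Duplicate testing; IC50 is the average of two determinations.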

[2] = biological target: T1, Proto-oncogene tyrosine-protein kinase Src; assay: Inhibition of Src kinase at 1000 nM ATP
Procedure, shortened: (§1)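 ATP-dependence study in the same ELISA format. Human c-Src protein (3 units/reaction) and cdc2 substrate peptide were in Tris-HCl pH 7.5 buffer with MgCl₂, EGTA and Na₃VO₄. Compound preincubation was 10 min at 30 °C. The reaction was started with ATP at four final levels (100, 500, 1000, 5000), run 1 h at 30 °C and stopped with EDTA. IC50 was determined at each ATP level.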

[3] = biological target: T1, Proto-oncogene tyrosine-protein kinase Src; assay: Inhibition of Src kinase at 100 nM ATP; procedure, shortened: as §1
[4] = biological target: T1, Proto-oncogene tyrosine-protein kinase Src; assay: Inhibition of Src kinase at 5000 nM ATP; procedure, shortened: as §1
[5] = biological target: T1, Proto-oncogene tyrosine-protein kinase Src; assay: Inhibition of Src kinase at 500 nM ATP; procedure, shortened: as §1

T1 sequence (P12931 2-536 limits assumed): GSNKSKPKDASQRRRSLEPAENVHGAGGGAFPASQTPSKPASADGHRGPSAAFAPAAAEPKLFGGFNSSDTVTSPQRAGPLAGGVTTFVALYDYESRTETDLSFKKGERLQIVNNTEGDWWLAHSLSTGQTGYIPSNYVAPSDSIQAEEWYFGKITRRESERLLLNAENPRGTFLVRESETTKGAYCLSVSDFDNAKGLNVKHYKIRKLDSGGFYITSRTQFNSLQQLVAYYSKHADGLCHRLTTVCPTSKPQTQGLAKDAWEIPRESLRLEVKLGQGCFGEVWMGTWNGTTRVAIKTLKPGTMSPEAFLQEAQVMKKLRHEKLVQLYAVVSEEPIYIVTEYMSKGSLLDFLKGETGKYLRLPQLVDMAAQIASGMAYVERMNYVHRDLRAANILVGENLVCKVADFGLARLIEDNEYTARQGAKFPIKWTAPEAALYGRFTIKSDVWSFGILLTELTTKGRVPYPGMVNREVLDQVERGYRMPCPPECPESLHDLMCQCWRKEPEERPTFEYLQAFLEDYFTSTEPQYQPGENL

| SMILES | IC50 [1] | further results |
| --- | --- | --- |
| COc1cc2nccc(Nc3cc(OC)c(OC)c(OC)c3)c2cc1OC | 200 nM |  |
| COc1cc2c(Nc3cc(OC)c(OC)c(OC)c3)c(C#N)cnc2cc1OCCCN1CCCCC1 | 5.3 nM |  |
| CCCCCCCCCCCCOc1c(OC)cc(Nc2c(C#N)cnc3cc(OC)c(OC)cc23)cc1OC | 180 nM |  |
| COc1cc2ncnc(Nc3cc(OC)c(OC(C)(C)C)c(OC)c3)c2cc1OC | 2700 nM |  |
| COc1cc2ncnc(Nc3cc(OC)c(OC(C)C)c(OC)c3)c2cc1OC | 830 nM |  |
| CCCCCCCCCCCCOc1c(OC)cc(Nc2ncnc3cc(OC)c(OC)cc23)cc1OC | 5200 nM |  |
| CCOC(=O)c1cnc2cc(OC)c(OC)cc2c1Nc1cc(OC)c(OC)c(OC)c1 | > 10000 nM |  |
| COc1cc2ncc(C#N)c(Nc3cc(OC)c(OC)c(OC)c3)c2cc1OC | 35 nM | IC50 [2]: 190 nM; IC50 [3]: 34 nM; IC50 [4]: 650 nM; IC50 [5]: 108 nM |
| COc1cc2ncc(C#N)c(Nc3cc(OC)c(OC)c(OC)c3C)c2cc1OC | 470 nM |  |
| COc1ccc(Nc2c(C#N)cnc3cc(OC)c(OC)cc23)cc1OC | 950 nM |  |
| COc1cc(Nc2c(C#N)cnc3cc(OC)c(OC)cc23)cc(OC)c1 | 980 nM |  |

The next lines start with results.

| IC50 [1] | SMILES | further results |
| --- | --- | --- |
| > 10000 nM | COc1cc2ncc(CO)c(Nc3cc(OC)c(OC)c(OC)c3)c2cc1OC |  |
| 280 nM | COc1cc2ncnc(Nc3cc(OC)c(OC)c(OC)c3)c2cc1OC |  |
| 110 nM | COc1cc2ncc(C#N)c(Nc3cc(OC)c(OC(C)C)c(OC)c3)c2cc1OC |  |
| 63 nM | CCOc1c(OC)cc(Nc2c(C#N)cnc3cc(OC)c(OC)cc23)cc1OC |  |
| 290 nM | COc1cc2ncc(C#N)c(Oc3cc(OC)c(OC)c(OC)c3)c2cc1OC |  |
| 490 nM | CCCCOc1c(OC)cc(Nc2ncnc3cc(OC)c(OC)cc23)cc1OC |  |
| 170 nM | COc1cc2ncc(C#N)c(Nc3cc(OC)c(OC)c(OC)c3Br)c2cc1OC |  |
| 340 nM | CCOc1c(OC)cc(Nc2ncnc3cc(OC)c(OC)cc23)cc1OC |  |
| 5.5 nM | COc1cc2c(Nc3cc(OC)c(OC)c(OC)c3)c(C#N)cnc2cc1OCCCN1CCC(O)CC1 |  |
